# Measurements taken from the RNAGym collection of RNA variant scans (doi:10.1126/science.aae0568).
# This sample holds only a part of the variants without activity.
# B1: tRNA (parent)
# chain: GUUCCGUUGGCGUAAUGGUAACGCGUCUCCCUCCUAAGGAGAAGACUGCGGGUUCGAGUCCCGUACGGAACG
# Variants of: B1
# Experiment: yeast fitness relative to wild type (ratio to wild type); higher = fitter; tRNA-Arg(CCU), competitive growth, 37 C, YPD
# In short: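 Amplicons of the tRNA-Arg(CCU) gene were sequenced, 100-nucleotide paired-end, from the start population and from each end population of a pooled yeast competition. The competition, in six parallel replicates, lasted 24 hours in YPD at 37°C. Fitness relative to wild type was calculated from changes in genotype frequencies. Genotypes had to have ≥ 100 starting reads, and estimates < 0.5 were set to 0.5.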
row,Variant,yeast fitness
1,GUUCUGUUGACGUAAUGGUAACGCGUCUCCCUCCUAAGGAGAAGACUGCGGGUUCGAGUCCCGUACGGAACG [C5U G10A],0.702
2,GUUCUGUUGACGUUAUGGUAACGCGUCUCCAUCCUAAGGAGAAGAAUGCGGGUUCGAGUCCCGUUCGGAACG [C5U G10A A14U C31A C46A A65U],≤ 0.5
3,GUUCUGUUGACGUAAUGGUGACGCGUCUCCCUCCUUAGGAGACGACUGCGGGUUCGAGUCGCGUACGGAACG [C5U G10A A20G A36U A43C C61G],≤ 0.5
4,GUUCUGUUGACGUAAUGGUAGCGCGUCUCCCUCCUAAGAAGAAGACUCCGGGUUCGAGUCCCGUACGGAACG [C5U G10A A21G G39A G48C],0.598
5,GUUCUGUUGACGUAAUGGUAACGCGUCUCCCUCCUAAGGAGAAGACUGCGGGUUCGAGUCCCGUACGGAUCG [C5U G10A A70U],0.609
6,GUUCUGUUGACGUAAUGGUAACGCGUGUCCCUCCUAAGGAGAAGACUCCGGGUUCGAGUCGCGUACGGAACG [C5U G10A C27G G48C C61G],≤ 0.5
7,GUUCUGUUGACGUAAUGGUAACGCGUCUCCCUCCUAAGGAGAAGACUGCGGGUUCGAGUCCCGUAUGGAACG [C5U G10A C66U],0.574
8,GUUCUGUUGACAUAAUGGUAACGCGUCUCCCUCCUAAGGAGAAGACUGCGGGAUCGAGUCCCGUACGGAACG [C5U G10A G12A U53A],≤ 0.5
9,GUUCUGUUGACGUAAAGGUAACGCGUCUCCCUCCUAAGGAGAAGACUGCGGGUUCGAGUCCCGUGCGGAACG [C5U G10A U16A A65G],≤ 0.5
10,GUUCUGUUGCCGUAAUGGUAACGCGUCUCCCUCCUAAGGAGAAGACUGCGGGUUCGAGUCCCGUACGGAACG [C5U G10C],0.629
11,GUUCUGUUGCCGUAGUGGUAACGCGUCUCCCUCCUAAGGAGAAGACUGCGGGUUCGAGUCCCGUACUGAACG [C5U G10C A15G G67U],≤ 0.5
12,GUUCUGUUGCCGUAAUGGUAACGCGUGCCCCUCCUAAGCAGAAGAGUGCGGGUUCGAGUCCCGUGCGGAACG [C5U G10C C27G U28C G39C C46G A65G],≤ 0.5
13,GUUCUGUUGCCGUAAUGGUAACGCGUCUCACUCCUUAGGAGCAGACUGCGGGUUCGAGUCCCGUACGGAACG [C5U G10C C30A A36U A42C],≤ 0.5
14,GUUCUGUUGCCGUAAUGGUAACGCGUCUCGCUCUUAAGGAGCAGACUGCGGAUUCGAGUCCCGUACGGAACG [C5U G10C C30G C34U A42C G52A],≤ 0.5
15,GUUCUGUUGGCAUAAUGGUAACGCGUCUCCCUCCUAAGGAGAAGACUGCGGGUUCGAGUCCCGUACGGAACG [C5U G12A],0.959
16,GUUCUGUUGGCAUAAUGGUAACGCGUCUCCCUCCUAAGGUGAAGGCUGCGGGUUCGAGUACCAUACGGAACG [C5U G12A A40U A45G C60A G63A],≤ 0.5
17,GUUCUGUUGGCAUAAUGGUAACGCGUCUCCCUCCUAAGGUGAAUGCUGCGGGUUCGAGUACCGUACGGAACG [C5U G12A A40U G44U A45G C60A],≤ 0.5
18,GUUCUGUUGGCAUAAUGGUAACGCGUCUCCCUCCUAAGGAGAAGCCUGCGGGUUCGAGUCCCGUACGGAACG [C5U G12A A45C],0.782
19,GUUCUGUUGGCAUAAUGGUAACGCGUCUCCCUCCUAAGGAGAAGACUGCGGGUUCGAGUCCCGUACGGCACG [C5U G12A A69C],0.724

row,Variant,yeast fitness
1,GUUCUGUUGGCAUAAUGGUAACGCGUCUCCCUCCUAAGGAGAAGACUGCGGGUUCGAGUGCCGUACGGAACG [C5U G12A C60G],≤ 0.5
2,GUUCUGUUGGCCUAAUGGUAACGCGUCUCCCUCCUAAGGAGAAGACUGCGGGUUCGAGUCCCGUACGGAACG [C5U G12C],0.818
3,GUUCUGUUGGCCUAAUGGUAACGCGUCUCCCUCCUAAGGAGAAGACUGCGGGUUCGAGUCCCGUACGGUACG [C5U G12C A69U],0.62
4,GUUCUGUUGGCCUAAUGGUAACGCGUCUCCCUCCUAAGGAGAACACUGCGGGUUCGAGUCCCGUACGGAACG [C5U G12C G44C],0.53
5,GUUCUGUUGGCCUAAUGGUAACGCGUCUCCCACCAAAGGAGAAGACUGCGGGUCCGAGUCCCGUACGGAACG [C5U G12C U32A U35A U54C],≤ 0.5
6,GUUCUGUUGGCGUAAUAGUAACGCGUCUCCCUCCUAAGGUGCAGACUGAGGGUUCGAGUCCCGUACGGAACG [C5U G17A A40U A42C C49A],0.684
7,GUUCUGUUGGCGUAAUAGUAACGCGUCUCCCUCCUAAGGUGCAGACUGAGGGUUCGAGUCCCGUAAGGAACG [C5U G17A A40U A42C C49A C66A],0.593
8,GUUCUGUUGGCGUAAUAGUAACGCGUCUCCCUCCUAAGGAGAAGACUGCGGGUUCGAGUACCGUACGGAACG [C5U G17A C60A],≤ 0.5
9,GUUCUGUUGGCGUAAUAGUAACGCGUCUCCCUCCUAAGGAGAAGACUGCGGGUUCGAGUGCCGUACAGAACG [C5U G17A C60G G67A],≤ 0.5
10,GUUCUGUUGGCGUAAUAGUAACGCGUCUCCCUCCUAAGGAGAAGACUGCGGGUUCGAGUCCCGUAAGGAACG [C5U G17A C66A],0.522
11,GUUCUGUUGGCGUAAUCGUAUCGCGUCUCCCUCCUAAGGGGAAGACGCCGGGUUCGAGUCCCGUACGGAACG [C5U G17C A21U A40G U47G G48C],≤ 0.5
12,GUUCUGUUGGCGUAAUCGUAACGCGUUUCCCUCCUAAGGAGAAGACUGCGGGUUCGAGUCCCGUGCGGAACG [C5U G17C C27U A65G],≤ 0.5
13,GUUCUGUUGGCGUAAUCGUAACGCGUCUACCUCCUAAGGAGAAGAGUGCGGGUUCAAGUCCCGUACGGAACG [C5U G17C C29A C46G G56A],≤ 0.5
14,GUUCUGUUGGCGUAAUCGUAACGCGGCUCCCUCCUAAGGAGAAGACUGCGGGUUCGAGUCCCGUACGGUACG [C5U G17C U26G A69U],≤ 0.5
15,GUUCUGUUGGCGUAAUUGUAACGCGUCUGCGUCCUUCGGAGAAGACUGCGGGUUCGAGUCCCGUACGGCACG [C5U G17U C29G C31G A36U A37C A69C],≤ 0.5
16,GUUCUGUUGGCGUAAUGAUAACGCGUCUCCCUCCUAAGGAGAAGACUGCGGGUUCGAGUCCCGUACGGAACG [C5U G18A],0.76
17,GUUCUGUUGGCGUAAUGAUAACGCGUCUCCCUCCUAAGGUGAAGACCGCGGGUUCGAGUCCCGUACGGAACG [C5U G18A A40U U47C],0.501
18,GUUCUGUUGGCGUAAUGAUAACGCGUCUCCCUCCUAAGGUGAAGACCGCGGGUUCGAGUCCCGUACGAAACG [C5U G18A A40U U47C G68A],0.617
